This is an account of results in ChEMBL document CHEMBL5370587, “Fungal Anthraquinone Photoantimicrobials Challenge the Dogma of Cationic Photosensitizers” (J Nat Prod, 2023).

Assay [1] has as its system Escherichia coli. Nature of the assay: Antibacterial activity against Escherichia coli DSM1103 assessed as reduction in microbial growth preincubated for 60 mins under dark condition and measured after 20 to 24 hrs at room temperature by muller hinton broth based dilution assay. The assay is classed as functional. Particulars: time 20-24 hrs. The essentials:
(§1)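 Bacteria grown overnight at 37 °C for 15−18 h in the dark, then set to 0.5 McFarland (read at 600 nm) and diluted 1:50 in Müller-Hinton broth to (2–8) × 10⁵ CFU/mL. Dark plate held at room temperature, then incubated at 37 °C. After 20−24 h, turbidity was read against the untreated growth control, with blanks subtracted. Compounds tested at ≥10 concentrations in biological triplicate.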

The subject of assay [2] is A549. As to the kind of experiment: Phototoxicity against human A549 cells assessed as reduction in cell growth preincubated with compound for 24 hrs followed by blue light irradiation at 468 nm for 7 mins 30 sec and measured after 48 hrs by SRB assay. Particulars: A549, light or radiation study. The assay is classed as functional, cell-based. The essentials:
(§2)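 Cells (A549 2000, AGS 2500, T24 1500 per well) seeded in Opti-MEM with 2.4% FCS. After 24 h, treated with 25.0−0.3 μM (six levels). After another 24 h, medium was replaced and cells got blue light (468±27 nm, 9.3 J/cm²). Held 48 h at 37 °C, 5% CO2, then TCA-fixed and SRB-stained, read at 540 nm. EC50 from variable-slope fit with 95% CI.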

Assay [3] has as its system A549. Nature of the assay: Phototoxicity against human A549 cells assessed as reduction in cell growth preincubated with compound for 24 hrs under dark condition and measured after 48 hrs by SRB assay. The assay is classed as functional, cell-based. Particulars: A549, light or radiation study. The essentials: (§3)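 Dark control plate processed the same way: cells (A549 2000, AGS 2500, T24 1500 per well) in Opti-MEM with 2.4% FCS, dosed at 25.0−0.3 μM 24 h after seeding. Medium renewed after 24 h, then 48 h further at 37 °C, 5% CO2 without light. SRB read-out at 540 nm after TCA fixation. EC50 with 95% CI from variable-slope fit.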

The test system of assay [4] is A549. Nature of the assay: Photo index, ratio of EC50 for human A549 cells killed in the absence of light to EC50 for human A549 cells killed after irradiation. The assay is classed as functional. In outline: (§4)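 SRB assay: cells seeded in Opti-MEM with 2.4% FCS, treated 24 h later with 0.3–25.0 μM, medium replaced after 24 h. Duplicate plates were irradiated with blue light (468 nm, 9.3 J/cm²) or green light (519 nm, 30.0 J/cm²), or kept dark, then held 48 h at 37 °C, 5% CO₂. EC50 from Hill fit; photoindex = EC50 dark / EC50 irradiated.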

Assay [5] concerns AGS. As to the kind of experiment: Phototoxicity against human AGS cells assessed as reduction in cell growth preincubated with compound for 24 hrs followed by blue light irradiation at 468 nm for 7 mins 30 sec and measured after 48 hrs by SRB assay. In kind it is functional, cell-based. Particulars: light or radiation study. In outline: as §2
Background: In SRB staining, fixed cells bind dye roughly in proportion to their protein.

Assay [6] concerns AGS. As to the kind of experiment: Phototoxicity against human AGS cells assessed as reduction in cell growth preincubated with compound for 24 hrs under dark condition and measured after 48 hrs by SRB assay. The assay is classed as functional, cell-based. Particulars: light or radiation study. The essentials: as §3
Assay [7] has as its system AGS. As to the kind of experiment: Photo index, ratio of EC50 for human AGS cells killed in the absence of light to EC50 for human AGS cells killed after irradiation. The assay is classed as functional. The essentials: as §4
Assay [8] deals with T-24. Nature of the assay: Phototoxicity against human T24 cells assessed as reduction in cell growth preincubated with compound for 24 hrs followed by blue light irradiation at 468 nm for 7 mins 30 sec and measured after 48 hrs by SRB assay. The assay is classed as functional, cell-based. Particulars: T-24, light or radiation study. The essentials: as §2
Assay [9] relates to T-24. As to the kind of experiment: Phototoxicity against human T24 cells assessed as reduction in cell growth preincubated with compound for 24 hrs under dark condition and measured after 48 hrs by SRB assay. The assay is classed as functional, cell-based. Particulars: T-24, light or radiation study. In outline:
as §3

Assay [10] has as its system T-24. Nature of the assay: Photo index, ratio of EC50 for human T24 cells killed in the absence of light to EC50 for human T24 cells killed after irradiation. The assay is classed as functional. The essentials:
as §4

The subject of assay [11] is Staphylococcus aureus. Nature of the assay: Antibacterial activity against Staphylococcus aureus DSM1104 assessed as reduction in microbial growth preincubated for 60 mins under dark condition and measured after 20 to 24 hrs at room temperature by muller hinton broth based dilution assay. The assay is classed as functional. Particulars: time 20-24 hrs. In outline: as §1

For assay [12], the system named is Escherichia coli. As to the kind of experiment: Antibacterial activity against Escherichia coli DSM1103 assessed as reduction in microbial growth preincubated for 60 mins under dark condition followed by 428 nm light irradiation and measured after 20 to 24 hrs by muller hinton broth based dilution assay. In kind it is functional. Particulars: DSM1103, light or radiation study, time 21-25 hrs. The essentials: (§5)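 PhotoMIC (modified EUCAST broth microdilution): 0.5 McFarland suspensions diluted 1:50 in Mueller-Hinton broth (bacteria, 2–8 × 10⁵ CFU/mL) or 1:10 in double-strength RPMI-1640 (yeast, 0.5–2.5 × 10⁵ CFU/mL); ≥10 concentrations, biological triplicates; 60 min dark preincubation, then 30 J/cm² irradiation or dark duplicate plate; 37 °C, 20–24 h; turbidity versus growth control, blanks subtracted.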

The subject of assay [13] is Escherichia coli. As to the kind of experiment: Antibacterial activity against Escherichia coli DSM1103 assessed as reduction in microbial growth preincubated for 60 mins under dark condition followed by 478 nm light irradiation and measured after 20 to 24 hrs by muller hinton broth based dilution assay. The assay is classed as functional. Particulars: DSM1103, light or radiation study, time 21-25 hrs. The essentials: as §5

Assay [14] concerns Escherichia coli. As to the kind of experiment: Antibacterial activity against Escherichia coli DSM1103 assessed as reduction in microbial growth preincubated for 60 mins under dark condition followed by 530 nm light irradiation and measured after 20 to 24 hrs by muller hinton broth based dilution assay. The assay is classed as functional. Particulars: DSM1103, light or radiation study, time 21-25 hrs. The essentials: as §5

In assay [15] the test system is Staphylococcus aureus. Nature of the assay: Antibacterial activity against Staphylococcus aureus DSM1104 assessed as reduction in microbial growth preincubated for 60 mins under dark condition followed by 428 nm light irradiation and measured after 20 to 24 hrs by muller hinton broth based dilution assay. The assay is classed as functional. Particulars: DSM1104, light or radiation study, time 21-25 hrs. The essentials:
as §5

Assay [16] has as its system Staphylococcus aureus. Nature of the assay: Antibacterial activity against Staphylococcus aureus DSM1104 assessed as reduction in microbial growth preincubated for 60 mins under dark condition followed by 478 nm light irradiation and measured after 20 to 24 hrs by muller hinton broth based dilution assay. Particulars: DSM1104, light or radiation study, time 21-25 hrs. In kind it is functional. In outline: as §5

The test system of assay [17] is Staphylococcus aureus. Nature of the assay: Antibacterial activity against Staphylococcus aureus DSM1104 assessed as reduction in microbial growth preincubated for 60 mins under dark condition followed by 530 nm light irradiation and measured after 20 to 24 hrs by muller hinton broth based dilution assay. In kind it is functional. Particulars: DSM1104, light or radiation study, time 21-25 hrs. The essentials: as §5

Assay [18] relates to Candida albicans. As to the kind of experiment: Antifungal activity against Candida albicans 501670 assessed as reduction in microbial growth preincubated for 60 mins under dark condition and measured after 20 to 24 hrs at room temperature by RPMI-1640 based dilution assay.
The subject of assay [19] is Candida albicans. As to the kind of experiment: Antifungal activity against Candida albicans 501670 assessed as reduction in microbial growth preincubated for 60 mins under dark condition followed by 428 nm light irradiation and measured after 20 to 24 hrs by RPMI-1640 based dilution assay. Particulars: Candida albicans, 501670, light or radiation study.
The test system of assay [20] is Candida albicans. As to the kind of experiment: Antifungal activity against Candida albicans 501670 assessed as reduction in microbial growth preincubated for 60 mins under dark condition followed by 478 nm light irradiation and measured after 20 to 24 hrs by RPMI-1640 based dilution assay. Particulars: Candida albicans, 501670, light or radiation study.
Assay [21] has as its system Candida albicans. Nature of the assay: Antifungal activity against Candida albicans 501670 assessed as reduction in microbial growth preincubated for 60 mins under dark condition followed by 530 nm light irradiation and measured after 20 to 24 hrs by RPMI-1640 based dilution assay. Particulars: Candida albicans, 501670, light or radiation study.

As a reminder, the MIC is the least concentration at which growth counts as inhibited. What is called EC50 is the concentration needed to bring the measured effect to its halfway point. With `Cc1cc(O)c2c(c1)C(=O)c1cc(O)cc(O)c1C2=O` [EMODIN], the minimal inhibitory concentration (MIC) in the assay on Escherichia coli [1] was over 92 µM; in the assay with Staphylococcus aureus [11] it was over 92 µM; in the assay on Escherichia coli [12], 11.1 µM; in the assay with Escherichia coli [13] it was over 92 µM; in the assay on Escherichia coli [14], over 92 µM; in the assay with Staphylococcus aureus [15], 1.85 µM. For the same compound, the MIC is 1.85 µM in the assay with Staphylococcus aureus [16]; 11.1 µM in the assay on Staphylococcus aureus [17]; over 92 µM in the assay on Candida albicans [18]; 0.37 µM with Candida albicans [19]; 2.78 µM with Candida albicans [20]; 46 µM in the assay on Candida albicans [21]. The half-maximal effective concentration (EC50) in the assay on A549 [2] was 2.9 µM; in the assay with A549 [3] it was 19 µM; in the assay on AGS [5], 1.5 µM; in the assay on AGS [6], over 25 µM; with T-24 [8], 1.7 µM; with T-24 [9], over 25 µM. In addition, the “Ratio EC50” value is given as 7 in the assay with A549 [4], over 16 with AGS [7] and over 15 in the assay on T-24 [10].
